Our source for the CD50 and IC50 values is ChEMBL document CHEMBL1124947, “Cationic antiprotozoal drugs. Trypanocidal activity of 2-(4'-formylphenyl)imidazo[1,2-a]pyridinium guanylhydrazones and related derivatives of quaternary heteroaromatic compounds” (J Med Chem, 1990).

What all share (type): functional
Assay [1] concerns Mus musculus. In words: Trypanocidal Activity at I.C.E. value 0.75 when administered subcutaneously. The method in brief:
(§1)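 Mice, in groups of five per dose, were given a standard inoculum of blood-stage T. rhodesiense that is lethal to all untreated controls, then dosed subcutaneously. Usually 11 dose levels were used (2^n × 0.42 mg/kg).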

Assay [2] concerns Mus musculus. In words: Trypanocidal Activity at I.C.E. value 0.24 when administered perorally.
Assay [3] concerns Mus musculus. In words: Trypanocidal Activity at I.C.E. value 0.72 when administered subcutaneously. The method in brief: as §1
Assay [4] concerns Mus musculus. In words: Trypanocidal Activity at I.C.E. value 0.70 when administered perorally.
Assay [5] relates to Mus musculus. In words: Trypanocidal Activity at I.C.E. value 0.54 when administered subcutaneously. The method in brief: (§2)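 Blood-stage T. rhodesiense infection came from a standard inoculum lethal to all untreated mice. Drug was given by subcutaneous injection to groups of five mice. Survival beyond 30 days counted as cure. […] Sub-curative doses scored 0, and data were normalized at each dose.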

Assay [6] deals with Trypanosoma brucei rhodesiense. In words: In Vitro measurement of inhibition of leucine uptake in cell culture of Trypanosoma rhodesiense. As to conditions: read-out: ID50 (the source's name). The method in brief: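 Trypanosomes harvested from infected rats, cultured 3 h with several concentrations of drug, usually 0.1–100 µg/mL. Radiolabeled L-leucine uptake measured. ID50 is the concentration in µg/mL giving 50% inhibition of incorporation.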

The subject of assay [7] is Trypanosoma brucei rhodesiense. In words: In Vitro measurement of inhibition of thymidine uptake in cell culture of Trypanosoma rhodesiense. The conditions noted are these: read-out: ID50 (the source's name). The procedure, abridged: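 Parasites harvested from infected rats and incubated 3 h across a drug concentration series, usually 0.1–100 µg/mL. Incorporation of radiolabeled thymidine measured. ID50 is the concentration (µg/mL) producing 50% inhibition.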

Assay [8] relates to Mus musculus. In words: Trypanocidal Activity at I.C.E. value 0.56 when administered subcutaneously. The procedure, abridged: as §1
For assay [9], the system named is Mus musculus. In words: Trypanocidal Activity at I.C.E. value 0.60 when administered perorally.
The subject of assay [10] is Mus musculus. In words: Trypanocidal Activity at I.C.E. value 0.52 when administered subcutaneously. The procedure, abridged: as §2
Assay [11] concerns Mus musculus. In words: Trypanocidal Activity at I.C.E. value 0.92 when administered subcutaneously. The procedure, abridged:
as §1

The subject of assay [12] is Mus musculus. In words: Trypanocidal Activity at I.C.E. value 0.27 when administered perorally.

As to `Br.Cc1cccc2n1cc(COc1ccc(/C=N/NC(=N)N3CCCC3)cc1)[n+]2C.[Br-]`, the values for the CD50 with Mus musculus [1] and with Mus musculus [2] were 0.4 mg/kg and 53 mg/kg, respectively.

As to `Br.C[n+]1c(/C=C/c2ccc(/C=N/NC(=N)NO)cc2)cn2ccccc21.[Br-]`, the CD50 in the assay with Mus musculus [3] stood at 0.2 mg/kg.

Turning to `Br.C[n+]1c(-c2ccc(/C=N/NC(=N)N3CCCC3)cc2)cn2ccsc21.[Br-]`, the CD50 came to 3.3 mg/kg in the assay with Mus musculus [4] and 0.1 mg/kg with Mus musculus [5].

In the case of `CN(C)C(=N)N/N=C/c1ccc(-c2cn3ccsc3[n+]2C)cc1.I.[I-]`, the IC50 in assay [6] and in [7] was 1 µg/mL throughout. Besides, the CD50 with Mus musculus [8] came out at 0.2 mg/kg.

As to `CNC(=N)N/N=C/c1ccc(-c2cn3ccsc3[n+]2C)cc1.I.[I-]`, the CD50 stood at 6.6 mg/kg in the assay with Mus musculus [9] and 0.4 mg/kg with Mus musculus [10]. Further, the IC50 in assay [6] is 1.2 µg/mL; in assay [7] it was 1.5 µg/mL.

For the molecule `Br.CCCSc1ccc2n(c1)cc(-c1ccc(/C=N/NC(=N)N)cc1)[n+]2C.[Br-]`, the figures for the CD50 in the assay on Mus musculus [11] and in the assay on Mus musculus [12] were 0.2 mg/kg and 26 mg/kg, respectively.
